In PMC8494022 (Chemical Science, 2021):

Tests used:
[1] = cited from earlier work
CT26 cells [2] = test: Cellular uptake of FITC-labeled albumin with endocytosis inhibitors; assay type: cell-based, murine (Balb/c); details: 1 h inhibitor pretreatment, uptake after 3 h
[3] = Reduction kinetics with ascorbic acid by NMR; assay type: physicochemical; details: 100 μM, ascorbic acid 10 eq., cell-free, pD 7.4, 37°C
[4] = Pharmacokinetic of single dose in serum; assay type: in vivo, Balb/c mice
In short: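 Naive BALB/c mice (n = 4 per group) received a single i.v. dose equimolar to 9 mg kg−1 oxaliplatin. Serum was sampled between 0.08 h and 336 h, and serum versus blood clot was compared at 24 h. Platinum was quantified by ICP-MS and used for concentration–time curves, AUC and terminal elimination half-life.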

CT26 tumors [5] = test: Histological evaluation of treated tumors; assay type: in vivo, Balb/c mice; details: tumors day 12, H&E-stained
In short: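 CT26-bearing BALB/c mice dosed i.v. twice weekly for two weeks, equimolar to 9 mg kg−1 oxaliplatin. Tumors were collected on day 12, 24 h after the last dose. Apoptotic and mitotic cells were counted in H&E sections. Percentages of cleaved caspase-3-positive and Ki-67-positive cells were scored by image analysis. One-way ANOVA with Dunnett's test.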

CT26 tumors [6] = test: Allograft anticancer activity experiments; assay type: in vivo; details: CT26-bearing BALB/c mice
In short: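 CT26 allografts in immune-competent BALB/c mice; test compounds and oxaliplatin given i.v. twice weekly for two weeks at doses equimolar to 9 mg kg−1 oxaliplatin. Body weight was followed. Tumor growth is reported as mean ± SEM and compared by two-way ANOVA. Overall survival was plotted as Kaplan–Meier curves and compared by log-rank test with Mantel–Cox posttest.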

CT26 cells [7] = test: Cellular platinum uptake determined by ICP-MS; assay type: cell-based, murine (Balb/c); details: MβCD, CHP, EIPA 1 h pretreatment, uptake after 3 h
CT26 cells [8] = test: Cytotoxicity, MTT-based cell viability assay; set-up: species or system murine (Balb/c)
In short: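 MTT-based viability of CT26 cells after 72 h drug exposure, alone or with 100 μM ascorbic acid co-treatment. Values are means ± SD of one representative experiment run in triplicates.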

## COc1cccc2c1C(=O)c1c(O)c3c(c(O)c1C2=O)C[C@@](O)(/C(CO)=N/NC(=O)CCCCCN1C(=O)C=CC1=O)C[C@@H]3O[C@H]1C[C@H](N)[C@H](O)[C@H](C)O1 [aldoxorubicin]
[1]
  in vivo elimination half-life: 2.3 h
[1]; no further increase during the next 24 h
  time at which tumor accumulation reached a plateau: 2 h

## COc1cccc2c1C(=O)c1c(O)c3c(c(O)c1C2=O)C[C@@](O)(C(=O)CO)C[C@@H]3O[C@H]1C[C@H](N)[C@H](O)[C@H](C)O1 [doxorubicin]
[1]; 15 min after i.v. injection
  concentration in blood, share of the initial amount: less than 2%
[1]
  in vivo elimination half-life: in the order of minutes

## CCN(c1nc(N)c(C(=O)NC(=N)N)nc1Cl)C(C)C [EIPA, 5-(N-ethyl-N-isopropyl)amiloride]
CT26 cells [2]
  impact on uptake of FITC-labeled albumin: had no impact on albumin uptake

## CC(=O)[O][Pt]([NH2])([Cl])([Cl])([NH]C1CCCCC1)[O]C(C)=O [Satraplatin, satraplatin]
[3]
  time to complete reduction: < 24 h

## O=C1[O][Pt]2([NH][C@@H]3CCCC[C@H]3[NH]2)[O]C1=O [oxaliplatin]
[4]; 5 min, equimolar application
  serum concentration at first sampling time point relative to KP2156: drastically lower than for KP2156
[4]; single i.v. dose
  total clearance relative to KP2156: at least one order of magnitude higher than that of KP2156
[4]; single i.v. dose equimolar to 9 mg kg−1 oxaliplatin
  terminal elimination half-life (t ½): 32.5 h
CT26 tumors [5]
  change of mitotic cells: significant increase of mitotic cells
CT26 tumors [6]; i.v. twice a week for two weeks, equimolar to 9 mg kg−1 oxaliplatin
  impact on tumor growth: significant activity
CT26 tumors [6]; same scheme
  day at which treated tumors progressed again: ~15 days
CT26 cells [7]
  impact of endocytosis inhibitors on cellular drug uptake: neither accumulation of oxaliplatin nor KP2157 were affected by endocytosis inhibition
CT26 cells [8]; 100 μM AA, 72 h
  impact of ascorbic acid co-treatment on activity (cell viability): no relevant impact
CT26 cells [8]; after 72 h
  IC50: ~3.5 µM

## methyl-β-cyclodextrin [MßCD]
CT26 cells [2]
  impact on uptake of FITC-labeled albumin: significantly reduced
